Reference: article PMC3880198 (Melanoma research, 2012)
Where two headings read alike, the source gives them in different places. Marks after values point to notes of the source that are not given here.

How the values were obtained:
advanced melanoma [1] = settings: five of 32 treated patients with advanced melanoma; cited from earlier work
metastatic melanoma [2] = assay type: in vivo, human; settings: for Median PFS in weeks (95% CI) / PFS rate at 8 weeks (95% CI): Kaplan-Meier estimate; for Best tumor response: PR / Best tumor response: SD / Best tumor response: CR: RECIST
clinical = assay: clinical; design: species or system human; settings: in vivo; for Mean cilengitide concentration / level at 2 h / level at 4 h / level at 24 h: human, iv; for level at 2 h / level at 4 h / level at 24 h: Mean cilengitide concentration
integrin αvβ3 [3] = assay: Tumoral αvβ3 expression by IHC staining; assay type: in vivo, human
How it was run: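 Core-needle or skin punch tumor biopsies 5-7 days pre-treatment and cycle 1 day 8, within 6 h post-infusion. IHC with anti-αvβ3 LM 609; consensus grading by two pathologists on % positive cells (0 none; +1 1-10%; +2 11-25%; +3 26-75%; +4 >75%). Paired t-test, pre vs post.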

integrin αvβ3 [4] = settings: inhibits binding of the integrin to vitronectin; cited from earlier work
[5] = system: bFGF- and VEGF-mediated angiogenesis; settings: chorioallantoic membrane model; ref Cilengitide, Investigators Brochure; cited from earlier work
[6] = cited from earlier work
[7] = system: recurrent malignant glioma; settings: at 360 mg/m^2 and 2,400 mg/m^2; cited from earlier work
[8] = system: recurrent glioblastoma multiforme (GBM); settings: 81 patients with GBM; cited from earlier work
glioblastoma = settings: in combination with temozolomide and radiation therapy; cited from earlier work
[9] = system: melanoma and endothelial cells; settings: combination of cilengitide and temozolomide, in vitro; cited from earlier work
melanoma = settings: combination of cilengitide and temozolomide, in vivo; cited from earlier work
[10] = cited from earlier work; remark: listed apart in the source
[11] = system: patients with metastatic melanoma; assay: Toxicity evaluation; settings: both doses (500 mg and 2,000 mg i.v. twice weekly)
advanced melanoma [12] = settings: cited from earlier work
metastatic melanoma [13] = settings: cited from earlier work
[14] = among eight patients with matching samples and detectable αvβ3 at baseline

## CNC(=O)c1ccccc1Sc1ccc2c(/C=C/c3ccccn3)n[nH]c2c1 [axitinib]
Advanced melanoma [1]
  Objective clinical response: 16%

## CC(C)[C@H]1C(=O)N[C@@H](CCCNC(=N)N)C(=O)NCC(=O)N[C@@H](CC(=O)O)C(=O)N[C@H](Cc2ccccc2)C(=O)N1C [cilengitide, Cilengitide]
Metastatic melanoma [2]; 500-mg dose (n=14)
  Response rate (CR+PR): 0%
  Median PFS in weeks (95% CI): 8.0 weeks
  PFS rate at 8 weeks (95% CI): 14% (4-52%)
  Best tumor response: PR: 0
  Best tumor response: SD: 2(14%)
Metastatic melanoma [2]; 500-mg dose i.v. twice weekly (n=14)
  Best tumor response: CR: 0
Metastatic melanoma [2]; 2,000-mg dose (n=12)
  Response rate (CR+PR): 8%
  Median PFS in weeks (95% CI): 7.9 weeks
  Best tumor response: SD: 0
Metastatic melanoma [2]; 2,000-mg dose (n=12), patient initially progressed after 4 weeks
  Best tumor response: PR: 1 (8%) ^†
Metastatic melanoma [2]; 2,000-mg dose i.v. twice weekly (n=12)
  Best tumor response: CR: 0
Metastatic melanoma [2]; Overall patients (n=26)
  Response rate (CR+PR): 4%
  Median PFS in weeks (95% CI): 8.0 (7.9-8.1) weeks
  PFS rate at 8 weeks (95% CI): 12% (4-33%)
  Best tumor response: CR: 0
  Best tumor response: PR: 1 (4%) ^†
  Best tumor response: SD: 2(8%)
Metastatic melanoma [2]; dose up to 2,000 mg twice weekly, metastatic melanoma
  Clinical efficacy as single agent: minimal clinical efficacy
Metastatic melanoma [2]; of 26 treated patients
  Patients free of disease progression per RECIST at 8 weeks: three
Metastatic melanoma [2]; single patient, 2,000 mg, later partial response
  Increase in the sum of the largest diameters of five target lesions after one treatment cycle: 28%
clinical; 500 mg, 2 h
  Mean cilengitide concentration: 17.6 µg/mL
clinical; 500 mg, 4 h
  Mean cilengitide concentration: 8.75 µg/mL
clinical; 500 mg
  level at 2 h: 18200 ng/mL
  level at 4 h: 8250 ng/mL
  level at 24 h: 40 ng/mL
clinical; 2000 mg, 2 h
  Mean cilengitide concentration: 65.8 µg/mL
clinical; 2000 mg, 4 h
  Mean cilengitide concentration: 30.5 µg/mL
clinical; 2000 mg, 24 h
  Mean cilengitide concentration: 0.58 µg/mL
clinical; 2000 mg
  level at 2 h: 73200 ng/mL
  level at 4 h: 35900 ng/mL
  level at 24 h: 710 ng/mL
clinical
  Accumulation after repeated biweekly doses: No accumulation was observed
  Increases in plasma concentrations at the given time points with dose: dose proportional
Integrin αvβ3 [3]; [14]
  Patients in whom αvβ3 expression decreased: five
  Patients in whom αvβ3 expression increased: none
Integrin αvβ3 [3]; baseline vs day 8, 17 matching samples, paired t-test P=0.05
  Overall tumoral αvβ3 expression with cilengitide treatment: decreased
Integrin αvβ3 [4]
  Binding to integrin αvβ3 (nanomolar range): ~ 2 nM
[5]
  Cytokine-induced bFGF- and VEGF-mediated angiogenesis: blocked
[6]
  Half-life: less than 5 hours
[6]; doses of 120-1,200 mg/m^2, phase I trials
  Half-life: 2.3 to 4.0 h
[6]; phase I trials
  Maximum-tolerated dose: has not been established
[7]
  Response in patients with recurrent malignant glioma: Complete responses were reported
[8]
  Median OS duration: 9.9 months
glioblastoma
  6-month PFS rate: 69%
  12-month PFS rate: 33%
  Median PFS: 8.0 months
[9]
  Antiproliferative effects of the combination: synergistic antiproliferative effects
melanoma
  Tumor reduction: more effective tumor reduction compared with temozolomide alone
[10]
  Concentration noted to be active in preclinical studies (biologically active level): 11-13 μg/mL
[11]
  Tolerability: well tolerated

## CN(C)/N=N/c1[nH]cnc1C(N)=O [dacarbazine]
Advanced melanoma [12]
  Estimated PFS rate at 8 weeks: approximately 40%

B1: etaracizumab (antibody, chains of the INN, looked up, V domains shown)
VH: QVQLVESGGGVVQPGRSLRLSCAASGFTFSSYDMSWVRQAPGKGLEWVAKVSSGGGSTYYLDTVQGRFTISRDNSKNTLYLQMNSLRAEDTAVYYCARHLHGSFASWGQGTTVTVSS
VL: EIVLTQSPATLSLSPGERATLSCQASQSISNFLHWYQQRPGQAPRLLIRYRSQSISGIPARFSGSGSGTDFTLTISSLEPEDFAVYYCQQSGSWPLTFGGGTKVEIK
Metastatic melanoma [13]; combination arm with dacarbazine
  Patients with a clinical response: 12.7%
Metastatic melanoma [13]; etaracizumab alone, 57 patients
  Patients with a clinical response: none
